Assay outcomes: PubChem, several laboratories
TLR4-MyD88 BLA: inhibitors of TLR4-MyD88 association in cells, primary screen, cell-based, HeLa CL3-4, BLA complementation, FRET ratio | HeLa CL3-4 TLR4/MyD88 BLA complementation | Toll-like receptor 4 (Homo sapiens) + Myeloid differentiation primary response protein … | hit rate 0.18% among 200,000 | AID 861, 2007 | inhibition, % at 8.4 µM; in the data active = inhibition above about 25%;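 also: 0% = vehicle and 100% = reference inhibitor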
CHOP inh: inhibitors of CHOP promoter induction, primary screen, cell-based, unfolded protein response, luciferase reporter; CHO-K1 CHOP-promoter luciferase, tunicamycin-induced, 15-18 h; AID 2732, 2010; inhibition, % at 10 µM; hit rate 3.8% among 220,000;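 active = compounds that reduced the stress-induced luciferase reporter signal by more than about 70% of percent inhibition, limit read from the data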;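 also: 0% = tunicamycin plus vehicle and 100% = wells without tunicamycin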
UPR CHOP act: activators of apoptotic CHOP UPR arm, primary screen, cell-based, CHO-CHOP luciferase reporter, luminescence, uHTS. UPR activation; percent of tunicamycin response over DMSO baseline. AID 449763, 2010. activation, % at 10 µM. hit rate 0.34% among 330,000;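 active = at 10 µM dose, activation of 40% or more, normalized to positive control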;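 also: 100% = tunicamycin at 10 µg/mL and 0% = DMSO alone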
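Dosing – one dose, 10 µM in 0.5% DMSO · System – CHO-CHOP cells, stable luciferase reporter of PERK-eIF2a-CHOP signalling · Input – 500 cells/well · Control set – tunicamycin 10 µg/mL final as positive, DMSO-only wells as negative · Timing – 6 h compound treatment, 37 °C · Measure – % activation vs tunicamycin · Technique – luminescence read with Steady-Glo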
XBP1 UPR activ: activators of adaptive XBP1 UPR arm, primary screen, cell-based, CHO-XBP1 luciferase reporter, luminescence, uHTS; IRE1-XBP1 UPR activation; percent of tunicamycin response, DMSO as zero; activation, % at 20 µM; hit rate 0.33% among 330,000; AID 463104, 2010;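 active = versus positive control, 20 µM dose yields 30% or more activation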;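 also: 100% = tunicamycin at 10 µg/mL and 0% = DMSO only wells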
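incubation = overnight seeding at 37 °C, 6 h compound treatment at 37 °C | assay system = CHO-XBP1 cells stably carrying IRE1-XBP1-driven luciferase reporter | input = 1000 cells per well | detection = luciferase luminescence | dosing = single point, 20 µM final compound, 1% DMSO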
NOD2-RIPK2 inh: NOD2-RIPK2 binding disruptors in cells, primary screen, fluorescence, CHO cells, BLA complementation | hit rate 0.38% among 360,000 | inhibition, % at 4.98 µM | CCF4 ratio | Receptor-interacting serine/threonine-protein kinase 2 (Homo sapiens), O43353; in the data active = inhibition above about 21%;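 also: 0% = vehicle only and 100% = reference blocker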
Target sequence (O43353 whole entry, looked up): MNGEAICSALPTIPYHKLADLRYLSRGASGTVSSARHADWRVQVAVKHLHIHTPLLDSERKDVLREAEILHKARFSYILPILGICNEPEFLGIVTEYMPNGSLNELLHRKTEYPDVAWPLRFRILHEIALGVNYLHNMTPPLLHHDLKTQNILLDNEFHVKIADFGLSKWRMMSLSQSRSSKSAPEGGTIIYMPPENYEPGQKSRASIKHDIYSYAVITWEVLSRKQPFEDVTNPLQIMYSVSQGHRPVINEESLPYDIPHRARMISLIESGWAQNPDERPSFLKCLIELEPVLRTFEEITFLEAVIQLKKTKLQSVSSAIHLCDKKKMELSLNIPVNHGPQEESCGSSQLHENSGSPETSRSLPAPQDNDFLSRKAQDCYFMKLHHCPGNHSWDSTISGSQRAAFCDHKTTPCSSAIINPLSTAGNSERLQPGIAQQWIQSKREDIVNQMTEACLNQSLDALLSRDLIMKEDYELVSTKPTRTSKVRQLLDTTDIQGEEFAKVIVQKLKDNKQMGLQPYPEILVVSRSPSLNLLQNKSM
TLR9-MyD88 block: inhibitors of TLR9-MyD88 association in cells, primary screen, cell-based, CHO, BLA complementation, fluorescence; Toll-like receptor 9 (Homo sapiens) + Myeloid differentiation primary response protein …; CCF4 FRET ratio; inhibition, % at 4.98 µM; hit rate 0.21% among 340,000; AID 504734, 2011;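 active = inhibition above the mean over all tested compounds plus 3 SD, cut at about 21% in these data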;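 also: 0% = DMSO only wells and 100% = clavulanate BLA inhibitor control wells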
NOD2 RIPK2 conf: NOD2-RIPK2 binding disruptors, retest, confirmation, fluorescence, CHO cells, BLA complementation, triplicate; inhibition, % at 4.98 µM; hit rate 70% among 1,200; shares compounds with NOD2-RIPK2 inh; CCF4 FRET;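 active = mean inhibition across replicates above a set limit taken from the earlier primary screen, cut at about 21% in these data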;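 also: 0% = DMSO-only wells and the high end = clavulanate BLA-blocked wells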
BLA counter: NOD2-RIPK2 counterscreen BLA reporter activity; shares compounds with NOD2-RIPK2 inh; CHO BLA reporter, CCF4 FRET ratio; inhibition, % at 4.98 µM; hit rate 57% among 1,200; AID 624371;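 active = mean inhibition above the low-control mean inhibition plus three low-control SD, cut at about 11% in these data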;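 also: 0% = DMSO only wells and 100% = clavulanate high control wells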
Active calls of the source: *; x = no result given. Only a selection was taken, and hits are over-represented in it overall.

SMILES	TLR4-MyD88 BLA	CHOP inh	UPR CHOP act	XBP1 UPR activ	NOD2-RIPK2 inh	TLR9-MyD88 block	NOD2 RIPK2 conf	BLA counter
O=[N+]([O-])c1cc(S(=O)(=O)Oc2ccccc2)ccc1Cl	x	x	x	x	58*	16	16	1
Cc1ccc(CNS(=O)(=O)c2c(C(=O)N3CCCCCC3)c(C)n(C)c2C)cc1	x	x	0	-3	54*	3	-1	0
CCOC(=O)c1c(-c2ccccc2)csc1NC(=O)CCN1CCOCC1	-13	-4	-1	2	-4	4	x	x
O=c1[nH]nc(Cc2ccc(Cl)cc2)c2ccccc12	-3	54	2	-1	2	-1	x	x
O=C(NCc1ccccc1)C(CCc1ccccc1)n1c(=O)c(-c2ccccc2)nc2ccccc21 (configuration not stated)	x	x	x	x	29*	x	6	1
Cc1cccc(-c2ccc3c(c2)C2CC3CCN2Cc2ccc3c(c2)OCO3)c1 (configuration not stated)	x	x	x	x	1	4	x	x
Cn1c(=O)c([N+](=O)[O-])c(NCCCn2ccnc2)c2ccccc21	x	11	1	-1	-2	-6	x	x
O=Nc1c(O)n(Cc2ccccc2)c2ccccc12	x	15	1	-3	2	9	x	x
Cc1c(Cl)cccc1NC(=S)NCc1ccccc1	-12	x	-2	-1	-3	-4	x	x
O=C(Nc1ccc2c(c1)OCCO2)C(C1CC1)n1c(=O)c(-c2cc3ccccc3[nH]2)nc2ccccc21 (configuration not stated)	x	x	x	x	45*	x	38*	61*
O=C(Cn1sc2ccccc2c1=O)Nc1ccc(F)cc1	x	x	x	x	25*	11	25*	1
CCOC(=O)C1CCN(C(c2cccnc2)c2c(NC(=O)c3ccco3)sc(C)c2C)CC1 (configuration not stated)	-9	x	0	2	0	0	x	x
CCn1c(SCC(=O)N/N=C/c2ccc(OC)c(OC)c2)nc2ccccc21	-2	21	0	2	-1	-2	x	x
COc1ccc([C@H]2C[C@H](O)[C@@H](n3cc(C4CC4)nn3)CN2C(=O)c2cccs2)cc1	x	x	x	x	-4	-5	x	x
CCOCCCNC(=O)c1ccc2c(c1)N=C(CC)c1cc(Br)ccc1S2	3	-20	1	17	28*	-2	7	0
Nc1ccccc1C(=O)NN=Cc1cccnc1	x	x	x	x	-67	x	x	x
O=[N+]([O-])c1cc(S(=O)(=O)N2CCCCCC2)ccc1F	12	2	x	x	30*	18	54*	4
CC(=O)Nc1ccc(S(=O)(=O)N2c3ccccc3C(C)=CC2(C)C)cc1	-6	1	0	12	23*	4	22*	-5
COc1ccc(CNC(=O)c2nc(S(=O)(=O)Cc3ccccc3)ncc2Cl)cc1	x	x	164*	-8	62*	8	63*	15*
N#Cc1cc(Oc2cccc3cccnc23)c(-n2nnc3ccccc32)cc1C#N	3	-3	0	-1	70*	19	-11	-3
CC1CC(C)C(=NNC(N)=O)C(C(O)CC2CCC(=O)NC2=O)C1 (configuration not stated)	x	x	x	x	25*	-5	2	0
